B1: His-tagged scRev7 (S. cerevisiae Rev7) (natural protein)
chain: MNRWVEKWLRVYLKCYINLILFYRNVYPPQSFDYTTYQSFNLPQFVPINRHPALIDYIEELILDVLSKLTHVYRFSICIINKKNDLCIEKYVLDFSELQHVDKDDQIITETEVFDEFRSSLNSLIMHLEKLPKVNDDTITFEAVINAIELELGHKLDRNRRVDSLEEKAEIERDSNWVKCQEDENLPDNNGFQPPKIKLTSLVGSDVGPLIIHQFSEKLISGDDKILNGVYSQYEEGESIFGSLF

Experiments:
scRev7 [1] = assay: SEC oligomeric state and stoichiometry; design: species or system S. cerevisiae; details: 20 mM Tris, 100 mM NaCl, 2 mM EDTA, 1 mM DTT, pH 8
Summary of the method: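 scRev7 (MCS-1) co-expressed with scRev3 fragments or mutants (MCS-2) from pETDuet-1 in E. coli BL21(DE3); empty MCS-2 for apo-scRev7. Grown in 1L LB at 37 °C, induced with 1 mM IPTG at 20 °C overnight. Lysed by sonication in 20 mM sodium phosphate, 300 mM NaCl, 10 mM imidazole. Cobalt affinity, then Superdex 75 or 200 SEC with comparison of elution volumes.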

MBP-scRev7 = target: T1, MBP-scRev7 (Saccharomyces cerevisiae, UniProt P38927); assay: ITC of scRev3 peptides titrated into MBP-scRev7; type: binding, S. cerevisiae; details: 25 °C, 50 mM Tris, 100 mM NaCl, pH 8.4, 300 μM peptide titrated into 30 μM MBP-scRev7 in 2.5 μl increments, Fig. S5C
T1 sequence (P38927 1-245): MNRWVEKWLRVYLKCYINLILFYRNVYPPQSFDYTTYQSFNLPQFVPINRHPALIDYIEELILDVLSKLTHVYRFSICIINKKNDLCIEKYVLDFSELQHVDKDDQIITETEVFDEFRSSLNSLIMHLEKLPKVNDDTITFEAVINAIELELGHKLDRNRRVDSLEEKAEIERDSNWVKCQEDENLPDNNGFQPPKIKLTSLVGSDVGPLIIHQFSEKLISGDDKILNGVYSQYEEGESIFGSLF

[2] = target: T2, scRev7 fused to the maltose binding protein (MBP-scRev7) (S. cerevisiae, UniProt P38927 1-245); assay: ITC
T2 sequence: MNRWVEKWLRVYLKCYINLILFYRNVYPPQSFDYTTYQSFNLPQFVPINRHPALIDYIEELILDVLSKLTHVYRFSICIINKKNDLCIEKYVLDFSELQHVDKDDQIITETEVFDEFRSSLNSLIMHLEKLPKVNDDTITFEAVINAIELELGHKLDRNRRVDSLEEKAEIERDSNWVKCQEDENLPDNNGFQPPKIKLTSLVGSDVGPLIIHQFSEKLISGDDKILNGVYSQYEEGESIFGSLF

[3] = target: B1; assay: AUC
[4] = target: T3, scRev3-RBM12 (residues 510-629), co-expressed with scRev7 (S. cerevisiae, UniProt P14284 510-629); assay: AUC
T3 sequence: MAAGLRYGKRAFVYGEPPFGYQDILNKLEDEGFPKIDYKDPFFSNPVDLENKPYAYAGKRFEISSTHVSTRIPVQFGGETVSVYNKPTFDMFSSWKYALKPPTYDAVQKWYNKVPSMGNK

[5] = target: T4, truncated scRev3 fragment containing RBM2, but not RBM1 (residues 545-629) (S. cerevisiae, UniProt P14284 545-629); assay: SEC
T4 sequence: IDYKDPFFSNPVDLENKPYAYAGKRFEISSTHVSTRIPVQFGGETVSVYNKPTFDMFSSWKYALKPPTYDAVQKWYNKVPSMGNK

scRev7 [6] = assay: Y2H of scRev7 and scRev3 fragments; type: binding, S. cerevisiae; details: scRev7-AD with scRev3 fragment-BD; yeast PJ694-A, 5 to 7 days at 30 °C
Summary of the method: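 GAL4 AD and BD fusions of scRev7 and scRev3 RBM1, RBM2 or RBM12 (WT or mutant), tested in both orientations. Cells were transformed with 2.0 ug of each vector and grown in -LW broth at 30 °C for 3 to 5 days. They were then pelleted, resuspended in sterile water to normalise OD, serially diluted, and plated on -LW and -AHLW. Controls were empty vectors (negative) and AD/BD-fused mouse Rev7 dimerization (positive).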

apo-scRev7: scRev7 overexpressed alone (MCS-2 of pETDuet-1 empty)
SEC elution volume comparison (scRev7 [1]): elute at similar volumes

scRev3-zipper: scRev3-zipper (residues 573–594), linker region preceding RBM2 (SSTHVSTRIPVQFGGETVSVYN)
binding (heat release) (MBP-scRev7): no heat release that would be consistent with binding

scRev7/scRev3-RBM1: scRev7 co-expressed with scRev3-RBM1
SEC elution volume comparison (scRev7 [1]): elute at similar volumes

scRev7/scRev3-RBM2: scRev7 co-expressed with scRev3-RBM2, 1:1 complex
SEC elution volume comparison (scRev7 [1]): elute at similar volumes

KPTFDMFSSWKYALKPPTYDAVQKWYNKVPSMGNK [scRev3-RBM2 peptide (residues 595-629) used for ITC]
stoichiometry N [2]: 1

KPTFDMFSSWKYALKPPTYDAVQKWYNKVPSMGNK (domain or fragment) [scRev3-RBM2 (residues 595-629), co-expressed with scRev7]
stoichiometry N [3]: 1

B1
stoichiometry N [4]: 2 scRev7 per scRev3-RBM12
stoichiometry N [5]: 1

MAAGLRYGKRAFVYGEPPFGYQDILNKLEDEGFPK [scRev3-RBM1 peptide (residues 510-544) used for ITC]
stoichiometry N [2]: 1

B2: scRev3-RBM12: scRev3-RBM12 (residues 510–629), longer scRev3 construct containing both RBMs (protein)
chain: MAAGLRYGKRAFVYGEPPFGYQDILNKLEDEGFPKIDYKDPFFSNPVDLENKPYAYAGKRFEISSTHVSTRIPVQFGGETVSVYNKPTFDMFSSWKYALKPPTYDAVQKWYNKVPSMGNK
growth on -AHLW plates (scRev7 [6]): yeast grew on plates lacking adenine, histidine, leucine, and tryptophan

— PMC9926120 (The Journal of Biological Chemistry, 2022)
